For one test, the system named is U2OS cells. Description: Flow cytometry, early apoptosis, adriamycin. It is filed as cell-based. To be noted: adriamycin 1 μg ml−1, one day; control cells (control siRNA); n=4. An outline of the steps:
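U2OS cells were transfected with PIMT or control siRNA. After 2 days they were treated with adriamycin, and apoptotic cells were scored by flow cytometry one day later. At least 10,000 cells were analysed per treatment. Significance was tested by Student's t-test.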
(Flow cytometry measures light scatter and fluorescence of single cells or particles in a stream.)

The test system of another test is PIMT. In words: In vitro methylation assay with recombinant GST-PIMT. The class given is biochemical. To be noted: GST-p53 1–82 methylated by GST-PIMT or His-PIMT, followed by NaOH; fluorography.
A further test has as its system p53. Description: p53 protein level, immunoblot. The settings on record: U2OS cells, PIMT siRNA/shRNA or ectopic PIMT expression. The class given is cell-based. (In general: A western blot detects proteins with antibodies after separation by electrophoresis.)
The test system of the next test is p53-HDM2 interaction. Description: p53-HDM2 co-immunoprecipitation. The class given is cell-based. To be noted: U2OS cells (PIMT siRNA) or H1299 cells (HA-p53, Flag-PIMT). An outline of the steps:
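Supernatants were incubated overnight at 4 °C with FLAG-, HA- or p53-antibody agarose and washed twice. Eluates were boiled 5 min, run on 4–12% Bis–Tris gels and immunoblotted with HRP-conjugated primary antibodies using chemiluminescence.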

Another test concerns p53 ubiquitination. Description: p53 ubiquitination. To be noted: U2OS or H1299 cells, MG132 40 μM. The class given is cell-based.
Test [1] has as its system p21 or Bax promoter luciferase. Description: Luciferase assay, p53-dependent transcription. The class given is cell-based. To be noted: H1299 cells, p21-luc or Bax-luc; n=4.

For the compound `COc1cccc2c1C(=O)c1c(O)c3c(c(O)c1C2=O)C[C@@](O)(C(=O)CO)C[C@@H]3O[C@H]1C[C@H](N)[C@H](O)[C@H](C)O1` [adriamycin], the early apoptosis in the test with U2OS cells came out at 19.5%.

With “p53 (amino acids 1–82): N terminus of p53 (amino acids 1–82)”, the “methylation after alkaline treatment” value with PIMT is recorded as “removed upon alkaline treatment”.

In the case of “protein L-isoaspartyl methyltransferase [PIMT]”, in the test with p53, the p53 protein level entry is listed as “decreased the p53 protein levels in a dose-dependent manner”. Besides, the p53-HDM2 interaction entry in the test with p53-HDM2 interaction was “enhanced”. Also, the “ubiquitination of p53” value with p53 ubiquitination is “increased p53 ubiquitination”. Further, the p53-dependent transcription result in test [1] was “inhibited the p53-dependent transcription of both reporter genes”.

(Values after publication PMC3621463 (Nature Communications, 2012).)
